# Reference: PubChem BioAssay AID623916 (The Scripps Research Institute Molecular Screening Center, 2012)
# Activity calls are given as the source filed them.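 Rule for the calls: active = recipient E. coli survival below 80% of the solvent-only control; inactive = survival at 80% of control or higher.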
# Tested on: E. coli V66 viability, colony formation, 1.5 h
# Assay: recipient strain killing during Hfr crosses – colony formation, single concentration, Hfr recombination, cytotoxicity control for AddAB inhibitor project, late-stage follow-up (AID 623916)
# Settings: at 100 µM
# Outline: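 buffer or medium = LB broth | assay system = E. coli strain V66 recipients | benchmarks = DMSO vehicle control as viability reference | timing = 1.5 h total compound exposure | dosing = single nominal 100 µM compound, present during pre-growth and mating | detection = colony counts of V66 on non-selective agar plates, CFU/mL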
row,Compound,outcome
1,CCn1cc(C(=O)O)c(=O)c2cnc(N3CCN(C(=S)Nc4ccccc4F)CC3)nc21,inactive
2,CC(=O)Nc1ccc2nc(NC(=O)c3ccc([N+](=O)[O-])o3)sc2c1,inactive
3,Cc1cccnc1NC(=O)c1ccc([N+](=O)[O-])o1,inactive
4,Cc1sc(NC(=O)c2ccc(Br)o2)c(C#N)c1C,inactive
5,Nc1c(NC(=O)c2ccc([N+](=O)[O-])o2)sc2c1CCCC2,inactive
6,Cc1ccc(C(=O)Nc2sc3c(c2C#N)CCC3)o1,inactive
7,CCn1cc(C(=O)O)c(=O)c2cnc(N3CCN(C(=S)Nc4ccc5c(c4)OCO5)CC3)nc21,inactive
8,CCn1cc(C(=O)O)c(=O)c2cnc(N3CCN(C(=S)NCc4ccccc4)CC3)nc21,inactive
9,CCn1cc(C(=O)O)c(=O)c2cnc(N3CCNCC3)nc21,inactive
10,N#Cc1c(NC(=O)c2ccccc2)sc2c1CCC2,inactive
11,C=CCn1c(Sc2ncc([N+](=O)[O-])s2)n[nH]c1=O,inactive
12,CCn1cc(C(=O)O)c(=O)c2cc(F)c(N3CCN(C(=S)Nc4cccc(C(F)(F)F)c4)CC3)cc21,active
13,CCn1cc(C(=O)O)c(=O)c2cnc(N3CCN(C(=S)NC(=O)c4ccccc4Cl)CC3)nc21,inactive
14,N#Cc1c(NC(=O)c2ccc([N+](=O)[O-])o2)sc2c1CCCC2,inactive
15,O=C(Nc1cccc(NC(=O)c2ccccc2Cl)c1)c1ccc([N+](=O)[O-])o1,inactive
16,CCn1cc(C(=O)O)c(=O)c2cnc(N3CCN(C(=S)NC(C)c4ccccc4)CC3)nc21 (centres undefined),inactive
17,O=C(NCc1cccnc1)c1ccc([N+](=O)[O-])o1,inactive
18,N#Cc1c(NC(=O)c2cnccn2)sc2c1CCCC2,inactive
19,CCn1cc(C(=O)O)c(=O)c2cnc(N3CCN(C(=S)Nc4ccccc4OC)CC3)nc21,inactive
20,N#Cc1c(NC(=O)c2ccco2)sc2c1CCC2,inactive
21,CCn1cc(C(=O)O)c(=O)c2cnc(N3CCN(C(=S)Nc4ccccc4C)CC3)nc21,inactive
22,CCn1cc(C(=O)O)c(=O)c2cnc(N3CCN(C(=S)Nc4cccc(C(F)(F)F)c4)CC3)nc21,inactive
23,CC1CCc2c(sc(NC(=O)c3ccc([N+](=O)[O-])o3)c2N)C1 (centres undefined),inactive
24,N#Cc1c(NC(=O)c2ccccc2C(=O)O)sc2c1CCCC2,inactive
25,N#Cc1c(NC(=O)c2ccc([N+](=O)[O-])o2)sc2c1CCC2,inactive

row,Compound,outcome
1,N#Cc1c(NC(=O)c2cccc(F)c2)sc2c1CCCC2,inactive
2,CCn1cc(C(=O)O)c(=O)c2cnc(N3CCN(C(=S)Nc4ccccc4C(F)(F)F)CC3)nc21,inactive
3,CCn1cc(C(=O)O)c(=O)c2cnc(N3CCN(C(=S)Nc4ccc(F)cc4)CC3)nc21,inactive
4,CCn1cc(C(=O)O)c(=O)c2cnc(N3CCN(C(=S)Nc4ccc5c(c4)OCCO5)CC3)nc21,inactive
5,Cc1ccc2nc(/C(C#N)=C\c3ccc([N+](=O)[O-])o3)[nH]c2c1,inactive
6,CCn1cc(C(=O)O)c(=O)c2cnc(N3CCN(C(=S)Nc4ccccc4Cl)CC3)nc21,inactive
7,CC1CCc2c(sc(NC(=O)c3ccc([N+](=O)[O-])o3)c2C#N)C1 (centres undefined),inactive
8,CC1(C)Cc2c(sc(NC(=O)c3ccco3)c2C#N)CO1,inactive
9,CCn1cc(C(=O)O)c(=O)c2cnc(N3CCN(C(=S)Nc4ccc(Cl)cc4)CC3)nc21,inactive
10,O=C(Nc1ccc(N2CCOCC2)cc1)c1ccc([N+](=O)[O-])o1,inactive
11,CCn1cc(C(=O)O)c(=O)c2cnc(N3CCN(C(=S)NC(=O)c4ccco4)CC3)nc21,inactive
12,NC(=O)c1ccsc1NC(=O)COC(=O)c1ccc([N+](=O)[O-])o1,inactive
13,C=CCNC(=S)N1CCN(c2ncc3c(=O)c(C(=O)O)cn(CC)c3n2)CC1,inactive
14,O=C(Nc1ncccn1)c1ccc([N+](=O)[O-])o1,inactive
15,CCn1cc(C(=O)O)c(=O)c2cnc(N3CCN(C(=S)NC(=O)c4cccc(C)c4)CC3)nc21,inactive
16,CCn1cc(C(=O)O)c(=O)c2cnc(N3CCN(C(=O)Nc4ccccc4)CC3)nc21,inactive
17,N#Cc1c(NC(=O)C2CC=CCC2C(=O)O)sc2c1CCC2 (centres undefined),inactive
18,O=C(OCC(=O)c1cccs1)c1ccc([N+](=O)[O-])o1,inactive
19,CCn1cc(C(=O)O)c(=O)c2cnc(N3CCN(C(=S)Nc4ccccc4)CC3)nc21,inactive
20,N#Cc1c(NC(=O)c2ccc(-c3ccccc3[N+](=O)[O-])o2)sc2c1CCCC2,inactive
21,CCn1cc(C(=O)O)c(=O)c2cnc(N3CCN(C(=S)NC(=O)c4cccnc4)CC3)nc21,inactive
22,CCn1cc(C(=O)O)c(=O)c2cnc(N3CCN(C(=S)NC4CC5CCC4C5)CC3)nc21 (centres undefined),inactive
23,Cc1ccc(C(=O)Nc2sc3c(c2C#N)CCCCC3)o1,inactive
24,CCn1cc(C(=O)O)c(=O)c2cnc(N3CCN(C(=S)NC)CC3)nc21,inactive
